In ChEMBL document CHEMBL1131139, “Synthesis and antibacterial activity of ketolides (6-O-methyl-3-oxoerythromycin derivatives): a new class of antibacterials highly potent against macrolide-resistant and -susceptible respiratory pathogens” (1998) one finds MIC data, which are given here for eight compounds.

Assay type in all cases: functional
Assay [1] has as its system Streptococcus pneumoniae. The assay is described as follows: In vitro inhibitory activity against Streptococcus pneumoniae (032UC1). The essentials:
(§1)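 Two-fold agar dilution on Mueller-Hinton agar (pH 7.4). Inoculum from overnight plate cultures suspended in Mueller-Hinton broth, adjusted to 10^9 CFU/mL, diluted 1:200 and spotted by multipoint inoculator at about 10^4 CFU/spot. Plates incubated 37 °C for 20 h. MIC taken as lowest concentration with no visible growth.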

The test system of assay [2] is Streptococcus pneumoniae. The assay is described as follows: In vitro inhibitory activity against Streptococcus pneumoniae (EryRi 030SJ5i). The procedure, abridged:
as §1

The test system of assay [3] is Staphylococcus aureus. The assay is described as follows: In vitro inhibitory activity against Staphylococcus aureus (011UC4). The procedure, abridged: as §1
The test system of assay [4] is Haemophilus influenzae. The assay is described as follows: In vitro inhibitory activity against Haemophilus influenzae (351HT3). The procedure, abridged:
as §1

The subject of assay [5] is Staphylococcus aureus. The experiment in a line: In vitro inhibitory activity against Staphylococcus aureus (EryRi 011GO25i). The procedure, abridged:
as §1

For assay [6], the system named is Streptococcus pneumoniae. The assay is described as follows: In vitro inhibitory activity against Streptococcus pneumoniae (EryRc 030SJ1). The essentials: as §1
The subject of assay [7] is Haemophilus influenzae. The assay is described as follows: In vitro inhibitory activity against Haemophilus influenzae (351CB12). The procedure, abridged: as §1
Another assay relates to Streptococcus pyogenes. The experiment in a line: In vitro inhibitory activity against Streptococcus pyogenes (02A1UC1). The essentials:
as §1

For assay [8], the system named is Staphylococcus aureus. The assay is described as follows: In vitro inhibitory activity against Staphylococcus aureus (EryRc 011CB20). The essentials: as §1
The test system of assay [9] is Staphylococcus epidermidis. The assay is described as follows: In vitro inhibitory activity against Staphylococcus epidermidis (EryRi 012GO11i). The procedure, abridged:
as §1

For another assay, the system named is Escherichia coli. The experiment in a line: In vitro inhibitory activity against Escherichia coli (250 UC5). The procedure, abridged:
as §1

Values after ≈ are worked out from the molar mass of the structure shown.

`CC[C@H]1OC(=O)[C@H](C)C(=O)[C@H](C)[C@@H](O[C@@H]2O[C@H](C)C[C@H](N(C)C)[C@H]2O)[C@](C)(OC)C[C@@H](C)C(=O)[C@H](C)[C@H]2N(CCN(C)Cc3ccccc3)C(=O)O[C@]12C`: the MIC against Streptococcus pneumoniae [1] stood at 0.02 µg/mL (≈ 0.0263 µM); in the assay with Streptococcus pneumoniae [2], 0.3 µg/mL (≈ 0.395 µM); in the assay with Staphylococcus aureus [3], 0.15 µg/mL (≈ 0.197 µM); with Haemophilus influenzae [4], 5 µg/mL (≈ 6.58 µM); in the assay with Staphylococcus aureus [5], 0.6 µg/mL (≈ 0.789 µM); against Streptococcus pneumoniae [6], 10 µg/mL (≈ 13.2 µM). Also, the MIC came to 2.5 µg/mL (≈ 3.29 µM) with Haemophilus influenzae [7]; 0.04 µg/mL (≈ 0.0526 µM) against Streptococcus pyogenes; 40 µg/mL (≈ 52.6 µM) against Staphylococcus aureus [8]; 0.15 µg/mL (≈ 0.197 µM) in assay [9]; 40 µg/mL (≈ 52.6 µM) against Escherichia coli.

With `CC[C@H]1OC(=O)[C@H](C)C(=O)[C@H](C)[C@@H](O[C@@H]2O[C@H](C)C[C@H](N(C)C)[C@H]2O)[C@](C)(OC)C[C@@H](C)/C(=N\OC2CCCN(CCCc3ccc(O)cc3)C2)[C@H](C)[C@@H](O)[C@]1(C)O` (stereo partly drawn), the MIC amounted to 0.02 µg/mL (≈ 0.0244 µM) against Streptococcus pneumoniae [1]; 0.15 µg/mL (≈ 0.183 µM) in the assay with Streptococcus pneumoniae [2]; 0.08 µg/mL (≈ 0.0976 µM) with Staphylococcus aureus [3]; 5 µg/mL (≈ 6.1 µM) against Haemophilus influenzae [4]; 0.6 µg/mL (≈ 0.732 µM) against Staphylococcus aureus [5]; 0.6 µg/mL (≈ 0.732 µM) in the assay with Streptococcus pneumoniae [6]. Besides, the MIC in the assay with Haemophilus influenzae [7] came out at 1.2 µg/mL (≈ 1.46 µM); in the assay on Streptococcus pyogenes it was 0.04 µg/mL (≈ 0.0488 µM); with Staphylococcus aureus [8] it was 40 µg/mL (≈ 48.8 µM); in assay [9], 0.3 µg/mL (≈ 0.366 µM); against Escherichia coli, 40 µg/mL (≈ 48.8 µM).

Turning to `CC[C@H]1OC(=O)[C@H](C)C(=O)[C@H](C)[C@@H](O[C@@H]2O[C@H](C)C[C@H](N(C)C)[C@H]2O)[C@](C)(OC)C[C@@H](C)C(=O)[C@H](C)[C@@H](O)[C@]1(C)O`, the MIC against Streptococcus pneumoniae [1] came to 0.15 µg/mL (≈ 0.255 µM); against Streptococcus pneumoniae [2] it was 40 µg/mL (≈ 68.1 µM); against Staphylococcus aureus [3] it was 0.3 µg/mL (≈ 0.51 µM); against Haemophilus influenzae [4], 20 µg/mL (≈ 34 µM); against Staphylococcus aureus [5] it was 40 µg/mL (≈ 68.1 µM); against Streptococcus pneumoniae [6] it was 40 µg/mL (≈ 68.1 µM). In addition, the MIC with Haemophilus influenzae [7] was found to be 20 µg/mL (≈ 34 µM); in the assay with Streptococcus pyogenes it was 0.6 µg/mL (≈ 1.02 µM); against Staphylococcus aureus [8], 40 µg/mL (≈ 68.1 µM); in [9], 5 µg/mL (≈ 8.51 µM); in the assay on Escherichia coli, 40 µg/mL (≈ 68.1 µM).

`CC[C@H]1OC(=O)[C@H](C)C(=O)[C@H](C)[C@@H](O[C@@H]2O[C@H](C)C[C@H](N(C)C)[C@H]2O)[C@](C)(OC)C[C@@H](C)/C(=N\OCCNCCN2CCCC2)[C@H](C)[C@@H](O)[C@]1(C)O`: the MIC in the assay with Streptococcus pneumoniae [1] was 10 µg/mL (≈ 13.5 µM); against Streptococcus pneumoniae [2] it was 1.2 µg/mL (≈ 1.62 µM); in the assay with Staphylococcus aureus [3], 0.3 µg/mL (≈ 0.404 µM); in the assay with Haemophilus influenzae [4], 20 µg/mL (≈ 26.9 µM); against Staphylococcus aureus [5], 1.2 µg/mL (≈ 1.62 µM); in the assay with Streptococcus pneumoniae [6], 0.6 µg/mL (≈ 0.808 µM). In addition, the MIC came to 10 µg/mL (≈ 13.5 µM) with Haemophilus influenzae [7]; 0.04 µg/mL (≈ 0.0538 µM) in the assay with Streptococcus pyogenes; 40 µg/mL (≈ 53.8 µM) in the assay with Staphylococcus aureus [8]; 0.6 µg/mL (≈ 0.808 µM) in assay [9]; 40 µg/mL (≈ 53.8 µM) in the assay on Escherichia coli.

In the case of `CC[C@H]1OC(=O)[C@H](C)C(=O)[C@H](C)[C@@H](O[C@@H]2O[C@H](C)C[C@H](N(C)C)[C@H]2O)[C@](C)(OC)C[C@@H](C)/C(=N\OCCNCCN(C)C)[C@H](C)[C@@H](O)[C@]1(C)O`, the MIC in the assay on Streptococcus pneumoniae [1] was 0.15 µg/mL (≈ 0.209 µM); against Streptococcus pneumoniae [2], 10 µg/mL (≈ 13.9 µM); in the assay on Staphylococcus aureus [3], 0.6 µg/mL (≈ 0.837 µM); with Haemophilus influenzae [4], 40 µg/mL (≈ 55.8 µM); in the assay with Staphylococcus aureus [5] it was 5 µg/mL (≈ 6.97 µM); with Streptococcus pneumoniae [6], 40 µg/mL (≈ 55.8 µM). The MIC with Haemophilus influenzae [7] is 20 µg/mL (≈ 27.9 µM); against Streptococcus pyogenes, 0.15 µg/mL (≈ 0.209 µM); with Staphylococcus aureus [8], 40 µg/mL (≈ 55.8 µM); in [9] it was 1.2 µg/mL (≈ 1.67 µM); in the assay with Escherichia coli, 40 µg/mL (≈ 55.8 µM).

As for `CC[C@H]1OC(=O)[C@H](C)C(=O)[C@H](C)[C@@H](O[C@@H]2O[C@H](C)C[C@H](N(C)C)[C@H]2O)[C@](C)(OC)C[C@@H](C)C(=O)[C@H](C)[C@H]2NC(=O)O[C@@]21C`, the MIC in the assay on Streptococcus pneumoniae [1] is 0.02 µg/mL (≈ 0.0326 µM); in the assay with Streptococcus pneumoniae [2] it was 2.5 µg/mL (≈ 4.08 µM); in the assay on Staphylococcus aureus [3] it was 0.6 µg/mL (≈ 0.979 µM); with Haemophilus influenzae [4], 5 µg/mL (≈ 8.16 µM); in the assay on Staphylococcus aureus [5], 0.6 µg/mL (≈ 0.979 µM); in the assay on Streptococcus pneumoniae [6], 5 µg/mL (≈ 8.16 µM). For the same compound, the MIC turned out to be 5 µg/mL (≈ 8.16 µM) against Haemophilus influenzae [7]; 0.04 µg/mL (≈ 0.0653 µM) in the assay with Streptococcus pyogenes; 40 µg/mL (≈ 65.3 µM) against Staphylococcus aureus [8]; 10 µg/mL (≈ 16.3 µM) in [9]; 40 µg/mL (≈ 65.3 µM) in the assay with Escherichia coli.

`CC[C@H]1OC(=O)[C@H](C)C(=O)[C@H](C)[C@@H](O[C@@H]2O[C@H](C)C[C@H](N(C)C)[C@H]2O)[C@](C)(OC)C[C@@H](C)C2=NCCN3C(=O)O[C@@]1(C)[C@H]3[C@H]2C`: the MIC in the assay with Streptococcus pneumoniae [1] stood at 0.02 µg/mL (≈ 0.0314 µM); in the assay on Streptococcus pneumoniae [2], 40 µg/mL (≈ 62.7 µM); with Staphylococcus aureus [3], 0.3 µg/mL (≈ 0.47 µM); against Haemophilus influenzae [4] it was 5 µg/mL (≈ 7.84 µM); in the assay with Staphylococcus aureus [5], 0.6 µg/mL (≈ 0.941 µM); against Streptococcus pneumoniae [6], 40 µg/mL (≈ 62.7 µM). For the same compound, the MIC is 5 µg/mL (≈ 7.84 µM) against Haemophilus influenzae [7]; 0.08 µg/mL (≈ 0.125 µM) against Streptococcus pyogenes; 40 µg/mL (≈ 62.7 µM) against Staphylococcus aureus [8]; 0.3 µg/mL (≈ 0.47 µM) in assay [9]; 40 µg/mL (≈ 62.7 µM) in the assay on Escherichia coli.

Consider `CC[C@H]1OC(=O)[C@H](C)C(=O)[C@H](C)[C@@H](O[C@@H]2O[C@H](C)C[C@H](N(C)C)[C@H]2O)[C@](C)(OC)C[C@@H](C)/C(=N\OCCN2CCOCC2)[C@H](C)[C@@H](O)[C@]1(C)O`, for which the MIC against Streptococcus pneumoniae [1] was determined as 40 µg/mL (≈ 55.9 µM); with Streptococcus pneumoniae [2], 20 µg/mL (≈ 27.9 µM); against Staphylococcus aureus [3], 1.2 µg/mL (≈ 1.68 µM); with Haemophilus influenzae [4] it was 40 µg/mL (≈ 55.9 µM); against Staphylococcus aureus [5], 10 µg/mL (≈ 14 µM); in the assay with Streptococcus pneumoniae [6], 5 µg/mL (≈ 6.98 µM). Besides, the MIC was 40 µg/mL (≈ 55.9 µM) against Haemophilus influenzae [7]; 0.15 µg/mL (≈ 0.21 µM) against Streptococcus pyogenes; 40 µg/mL (≈ 55.9 µM) against Staphylococcus aureus [8]; 2.5 µg/mL (≈ 3.49 µM) in [9]; 40 µg/mL (≈ 55.9 µM) in the assay on Escherichia coli.
